Laboratory results published in ChEMBL document CHEMBL5058577, “EUbOPEN Chemogenomics Library 2 (Multiplex)” (2022).

Tested on: Fibroblast
Experiment: Multiplex assay against human fibroblast
Format: toxicity, cell-based
Method in brief: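 Imaging took place on a CQ1 microscope at 37°C and 5% CO2 once compound had been added to live cells stained at seeding with Hoechst33342, BioTracker Green Microtubule Cytoskeleton Dye, MitoTracker Red and Annexin V Alexa Fluor 680. CellPathfinder machine-learning gating classed cells as Hoechst high-intensity objects or normal cells, classed normal cells as having healthy, pyknosed or fragmented nuclei, and classed pyknosed cells as mitotic or apoptotic. Tubulin, mitochondrial-mass and membrane-permeability phenotypes are per cents of the healthy-nucleus cells.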

[1] = 12 h, 1 µM, compound concentration 1 uM, replicate 1
[2] = 12 h, 1 µM, compound concentration 1 uM, replicate 2
[3] = 12 h, 10 µM, compound concentration 10 uM, replicate 1
[4] = 12 h, 10 µM, compound concentration 10 uM, replicate 2
[5] = 24 h, 1 µM, compound concentration 1 uM, replicate 1
[6] = 24 h, 1 µM, compound concentration 1 uM, replicate 2
[7] = 24 h, 10 µM, compound concentration 10 uM, replicate 1
[8] = 24 h, 10 µM, compound concentration 10 uM, replicate 2
[9] = 48 h, 1 µM, compound concentration 1 uM, replicate 1
[10] = 48 h, 1 µM, compound concentration 1 uM, replicate 2
[11] = 48 h, 10 µM, compound concentration 10 uM, replicate 1
[12] = 48 h, 10 µM, compound concentration 10 uM, replicate 2

Cc1c(CC(=O)O)c2cccnc2n1Cc1ccc(S(C)(=O)=O)cc1C(F)(F)F [FEVIPIPRANT]
Population Apoptotic (%) [1]: 44% | Population Fragmented Nuclei (%) [1]: 22% | Population Healthy Nuclei (%) [1]: 60% | Population Hoechst High Intensity Objects (%) [1]: 3% | Population Membrane Permeable-Phenotype (%) [1]: 1% | Population Mitochondria Different-Phenotype (%) [1]: 3% | Population Mitotic Cells (%) [1]: 55% | Population Normal (%) [1]: 96% | Population Pyknosed Nuclei (%) [1]: 18% | Population Tubulin-Different-Phenotype (%) [1]: 20% | Total Cell Count [1]: 156 | Population Apoptotic (%) [2]: 25% | Population Fragmented Nuclei (%) [2]: 33% | Population Healthy Nuclei (%) [2]: 48% | Population Membrane Permeable-Phenotype (%) [2]: 13% | Population Mitochondria Different-Phenotype (%) [2]: 12% | Population Mitotic Cells (%) [2]: 74% | Population Pyknosed Nuclei (%) [2]: 17% | Population Tubulin-Different-Phenotype (%) [2]: 56% | Population Apoptotic (%) [3]: 34% | Population Fragmented Nuclei (%) [3]: 10% | Population Healthy Nuclei (%) [3]: 71% | Population Hoechst High Intensity Objects (%) [3]: 3% | Population Membrane Permeable-Phenotype (%) [3]: 1% | Population Mitochondria Different-Phenotype (%) [3]: 4% | Population Mitotic Cells (%) [3]: 65% | Population Normal (%) [3]: 96% | Population Pyknosed Nuclei (%) [3]: 17% | Population Tubulin-Different-Phenotype (%) [3]: 25% | Total Cell Count [3]: 132 | Population Apoptotic (%) [4]: 22% | Population Fragmented Nuclei (%) [4]: 21% | Population Healthy Nuclei (%) [4]: 54% | Population Hoechst High Intensity Objects (%) [4]: 5% | Population Membrane Permeable-Phenotype (%) [4]: 9% | Population Mitochondria Different-Phenotype (%) [4]: 6% | Population Mitotic Cells (%) [4]: 77% | Population Normal (%) [4]: 94% | Population Pyknosed Nuclei (%) [4]: 23% | Population Tubulin-Different-Phenotype (%) [4]: 55% | Total Cell Count [4]: 139 | Population Apoptotic (%) [5]: 55% | Population Fragmented Nuclei (%) [5]: 14% | Population Healthy Nuclei (%) [5]: 66% | Population Hoechst High Intensity Objects (%) [5]: 3% | Population Membrane Permeable-Phenotype (%) [5]: 1% | Population Mitochondria Different-Phenotype (%) [5]: 5% | Population Mitotic Cells (%) [5]: 44% | Population Normal (%) [5]: 96% | Population Pyknosed Nuclei (%) [5]: 19% | Population Tubulin-Different-Phenotype (%) [5]: 23% | Total Cell Count [5]: 156 | Population Apoptotic (%) [6]: 52% | Population Fragmented Nuclei (%) [6]: 35% | Population Healthy Nuclei (%) [6]: 47% | Population Membrane Permeable-Phenotype (%) [6]: 4% | Population Mitochondria Different-Phenotype (%) [6]: 8% | Population Mitotic Cells (%) [6]: 48% | Population Pyknosed Nuclei (%) [6]: 17% | Population Tubulin-Different-Phenotype (%) [6]: 50% | Total Cell Count [6]: 150 | Population Apoptotic (%) [7]: 57% | Population Fragmented Nuclei (%) [7]: 16% | Population Healthy Nuclei (%) [7]: 67% | Population Hoechst High Intensity Objects (%) [7]: 1% | Population Membrane Permeable-Phenotype (%) [7]: 1% | Population Mitochondria Different-Phenotype (%) [7]: 2% | Population Mitotic Cells (%) [7]: 42% | Population Normal (%) [7]: 98% | Population Pyknosed Nuclei (%) [7]: 16% | Population Tubulin-Different-Phenotype (%) [7]: 24% | Total Cell Count [7]: 130 | Population Apoptotic (%) [8]: 31% | Population Fragmented Nuclei (%) [8]: 22% | Population Healthy Nuclei (%) [8]: 55% | Population Hoechst High Intensity Objects (%) [8]: 7% | Population Membrane Permeable-Phenotype (%) [8]: 5% | Population Mitochondria Different-Phenotype (%) [8]: 5% | Population Mitotic Cells (%) [8]: 68% | Population Normal (%) [8]: 92% | Population Pyknosed Nuclei (%) [8]: 21% | Population Tubulin-Different-Phenotype (%) [8]: 52% | Total Cell Count [8]: 146 | Population Apoptotic (%) [9]: 65% | Population Fragmented Nuclei (%) [9]: 16% | Population Healthy Nuclei (%) [9]: 67% | Population Hoechst High Intensity Objects (%) [9]: 5% | Population Membrane Permeable-Phenotype (%) [9]: 0% | Population Mitochondria Different-Phenotype (%) [9]: 4% | Population Mitotic Cells (%) [9]: 35% | Population Normal (%) [9]: 94% | Population Pyknosed Nuclei (%) [9]: 16% | Population Tubulin-Different-Phenotype (%) [9]: 16% | Total Cell Count [9]: 132 | Population Apoptotic (%) [10]: 63% | Population Fragmented Nuclei (%) [10]: 39% | Population Healthy Nuclei (%) [10]: 47% | Population Hoechst High Intensity Objects (%) [10]: 6% | Population Membrane Permeable-Phenotype (%) [10]: 4% | Population Mitochondria Different-Phenotype (%) [10]: 8% | Population Mitotic Cells (%) [10]: 36% | Population Normal (%) [10]: 93% | Population Pyknosed Nuclei (%) [10]: 12% | Population Tubulin-Different-Phenotype (%) [10]: 47% | Total Cell Count [10]: 157 | Population Apoptotic (%) [11]: 73% | Population Fragmented Nuclei (%) [11]: 22% | Population Healthy Nuclei (%) [11]: 62% | Population Hoechst High Intensity Objects (%) [11]: 2% | Population Membrane Permeable-Phenotype (%) [11]: 0% | Population Mitochondria Different-Phenotype (%) [11]: 3% | Population Mitotic Cells (%) [11]: 26% | Population Normal (%) [11]: 97% | Population Pyknosed Nuclei (%) [11]: 14% | Population Tubulin-Different-Phenotype (%) [11]: 29% | Total Cell Count [11]: 132 | Population Apoptotic (%) [12]: 58% | Population Fragmented Nuclei (%) [12]: 32% | Population Healthy Nuclei (%) [12]: 53% | Population Membrane Permeable-Phenotype (%) [12]: 3% | Population Mitochondria Different-Phenotype (%) [12]: 2% | Population Mitotic Cells (%) [12]: 41% | Population Tubulin-Different-Phenotype (%) [12]: 52% | Total Cell Count [12]: 171
